Results: ChEMBL document CHEMBL4325828, “The Design, Synthesis, and Characterizations of Spore Germination Inhibitors Effective against an Epidemic Strain of Clostridium difficile” (J Med Chem, 2018)

Key:
Clostridioides difficile [1] = test: Antibacterial activity against Clostridium difficile R20291 assessed as inhibition of spore germination by measuring heat activated spore germination levels at 125 uM in presence of 6 mM taurocholate and 12 mM glycine measured every minute for 2 hrs by standard optical density assay relative to control; assay type: functional; parameters: scale not given: the % may be the effect or the level left
Method in brief: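 R20291 spores were screened at a single 125 µM concentration, with germination followed as the fall in absorbance at 580 nm. Compounds not soluble at 125 µM by visual inspection were discarded. Inhibition is relative to untreated spore samples.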

Clostridioides difficile [2] = test: Antibacterial activity against Clostridium difficile R20291 assessed as inhibition of spore germination in presence of 6 mM taurocholate and 12 mM glycine measured every minute for 2 hrs by standard optical density assay; assay type: functional, organism-based
Method in brief: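 IC50 was determined on R20291 spores across a range of compound concentrations in sodium phosphate medium with 6 mM taurocholate and 12 mM glycine. Germination was read as the decrease in absorbance at 580 nm.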

Clostridioides difficile [3] = test: Antibacterial activity against Clostridium difficile R20291 assessed as inhibition of spore germination in complex BHIS media containing 6 mM taurocholate measured every minute for 2 hrs by standard optical density assay; assay type: functional, organism-based
Method in brief: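 IC50 was determined on R20291 spores across multiple compound concentrations in complex BHIS medium supplemented with 6 mM taurocholate. Germination was monitored as the decline in absorbance at 580 nm.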

Clostridioides difficile [4] = test: Potency index, ratio of IC50 for chenodeoxycholate to IC50 for test compound for inhibition of spore germination in Clostridium difficile R20291 in presence of 6 mM taurocholate and 12 mM glycine measured every minute for 2 hrs by standard optical density assay; assay type: functional

Compound | Activity (Clostridioides difficile [1]) [%] | IC50 (Clostridioides difficile [2]) [µM] | IC50 (Clostridioides difficile [3]) [µM] | Ratio IC50 (Clostridioides difficile [4])
C#CCNC(=O)CC[C@@H](C)[C@H]1CC[C@H]2[C@@H]3[C@H](O)C[C@@H]4C[C@H](O)CC[C@]4(C)[C@H]3C[C@H](O)[C@]12C | 59 | 137 | – | –
C[C@H](CCC(=O)NCc1ccc(S(N)(=O)=O)cc1)[C@H]1CC[C@H]2[C@@H]3[C@H](O)C[C@@H]4C[C@H](O)CC[C@]4(C)[C@H]3C[C@H](O)[C@]12C | 109 | – | – | –
C[C@H](CCC(=O)Nc1cccc(S(=O)(=O)O)c1)[C@H]1CC[C@H]2[C@@H]3[C@H](O)C[C@@H]4C[C@H](O)CC[C@]4(C)[C@H]3C[C@H](O)[C@]12C | 102 | – | – | –
Cc1csc(NC(=O)CC[C@@H](C)[C@H]2CC[C@H]3[C@@H]4[C@H](O)C[C@@H]5C[C@H](O)CC[C@]5(C)[C@H]4C[C@H](O)[C@]23C)n1 | 84 | – | – | –
C[C@H](CCC(=O)Nc1ccc(NC(=O)OC(C)(C)C)cc1)[C@H]1CC[C@H]2[C@@H]3[C@H](O)C[C@@H]4C[C@H](O)CC[C@]4(C)[C@H]3C[C@H](O)[C@]12C | 100 | – | – | –
COc1ccc(NC(=O)CC[C@@H](C)[C@H]2CC[C@H]3[C@@H]4[C@H](O)C[C@@H]5C[C@H](O)CC[C@]5(C)[C@H]4C[C@H](O)[C@]23C)c(OC)c1 | 93 | – | – | –
C[C@H](CCC(=O)NCc1ccc(N)cc1)[C@H]1CC[C@H]2[C@@H]3[C@H](O)C[C@@H]4C[C@H](O)CC[C@]4(C)[C@H]3C[C@H](O)[C@]12C | 104 | – | – | –
C[C@H](CCC(=O)NCC1CC1)[C@H]1CC[C@H]2[C@@H]3[C@H](O)C[C@@H]4C[C@H](O)CC[C@]4(C)[C@H]3C[C@H](O)[C@]12C | 15 | 24.3 | – | –
C[C@H](CCC(=O)Nc1cccc(C(N)=O)c1)[C@H]1CC[C@H]2[C@@H]3[C@H](O)C[C@@H]4C[C@H](O)CC[C@]4(C)[C@H]3C[C@H](O)[C@]12C | 85 | – | – | –
C[C@H](CCC(=O)Nc1cccc(N)c1)[C@H]1CC[C@H]2[C@@H]3[C@H](O)C[C@@H]4C[C@H](O)CC[C@]4(C)[C@H]3C[C@H](O)[C@]12C.Cl | 59 | 32 | – | –
Cc1cc(F)ccc1NC(=O)CC[C@@H](C)[C@H]1CC[C@H]2[C@@H]3[C@H](O)C[C@@H]4C[C@H](O)CC[C@]4(C)[C@H]3C[C@H](O)[C@]12C | 37 | 24 | – | –
C[C@H](CCC(=O)NCc1ccccc1N)[C@H]1CC[C@H]2[C@@H]3[C@H](O)C[C@@H]4C[C@H](O)CC[C@]4(C)[C@H]3C[C@H](O)[C@]12C | 95 | – | – | –
COc1ccc(CNC(=O)CC[C@@H](C)[C@H]2CC[C@H]3[C@@H]4[C@H](O)C[C@@H]5C[C@H](O)CC[C@]5(C)[C@H]4C[C@H](O)[C@]23C)c(OC)c1 | 85 | – | – | –
C[C@H](CCC(=O)NCc1ccc([N+](=O)[O-])cc1)[C@H]1CC[C@H]2[C@@H]3[C@H](O)C[C@@H]4C[C@H](O)CC[C@]4(C)[C@H]3C[C@H](O)[C@]12C | 88 | – | – | –
C[C@H](CCC(=O)Nc1ccccc1)[C@H]1CC[C@H]2[C@@H]3[C@H](O)C[C@@H]4C[C@H](O)CC[C@]4(C)[C@H]3C[C@H](O)[C@]12C | 3 | 1.8 | 1.8 | >225
COc1cc(CNC(=O)CC[C@@H](C)[C@H]2CC[C@H]3[C@@H]4[C@H](O)C[C@@H]5C[C@H](O)CC[C@]5(C)[C@H]4C[C@H](O)[C@]23C)cc(OC)c1 | 99 | – | – | –
C[C@H](CCC(=O)Nc1cccc(NC(=O)OC(C)(C)C)c1)[C@H]1CC[C@H]2[C@@H]3[C@H](O)C[C@@H]4C[C@H](O)CC[C@]4(C)[C@H]3C[C@H](O)[C@]12C | 89 | – | – | –
COc1cccc(NC(=O)CC[C@@H](C)[C@H]2CC[C@H]3[C@@H]4[C@H](O)C[C@@H]5C[C@H](O)CC[C@]5(C)[C@H]4C[C@H](O)[C@]23C)c1 | 55 | 78 | – | –

Compound | Activity (Clostridioides difficile [1]) [%] | IC50 (Clostridioides difficile [2]) [µM] | IC50 (Clostridioides difficile [3]) [µM] | Ratio IC50 (Clostridioides difficile [4])
C[C@H](CCC(=O)NCc1ccccc1)[C@H]1CC[C@H]2[C@@H]3[C@H](O)C[C@@H]4C[C@H](O)CC[C@]4(C)[C@H]3C[C@H](O)[C@]12C | 70 | – | – | –
C[C@H](CCC(=O)Nc1ccc(O)cc1)[C@H]1CC[C@H]2[C@@H]3[C@H](O)C[C@@H]4C[C@H](O)CC[C@]4(C)[C@H]3C[C@H](O)[C@]12C | 20 | 36 | – | –
C[C@H](CCC(=O)NC1CCCCC1)[C@H]1CC[C@H]2[C@@H]3[C@H](O)C[C@@H]4C[C@H](O)CC[C@]4(C)[C@H]3C[C@H](O)[C@]12C | 47 | 95.4 | – | –
C[C@H](CCC(=O)Nc1cccc(F)c1)[C@H]1CC[C@H]2[C@@H]3[C@H](O)C[C@@H]4C[C@H](O)CC[C@]4(C)[C@H]3C[C@H](O)[C@]12C | 8 | 16 | – | –
C[C@H](CCC(=O)NC1CC1)[C@H]1CC[C@H]2[C@@H]3[C@H](O)C[C@@H]4C[C@H](O)CC[C@]4(C)[C@H]3C[C@H](O)[C@]12C | 6 | 25 | – | –
C[C@H](CCC(=O)Nc1ccc(N)cc1)[C@H]1CC[C@H]2[C@@H]3[C@H](O)C[C@@H]4C[C@H](O)CC[C@]4(C)[C@H]3C[C@H](O)[C@]12C.Cl | 82 | – | – | –
C[C@H](CCC(=O)Nc1ccncc1)[C@H]1CC[C@H]2[C@@H]3[C@H](O)C[C@@H]4C[C@H](O)CC[C@]4(C)[C@H]3C[C@H](O)[C@]12C | 17 | 30.1 | – | –
C[C@H](CCC(=O)NC1CCCC1)[C@H]1CC[C@H]2[C@@H]3[C@H](O)C[C@@H]4C[C@H](O)CC[C@]4(C)[C@H]3C[C@H](O)[C@]12C | 6 | 34.1 | – | –
C[C@H](CCC(=O)NCc1cccnc1)[C@H]1CC[C@H]2[C@@H]3[C@H](O)C[C@@H]4C[C@H](O)CC[C@]4(C)[C@H]3C[C@H](O)[C@]12C | 94 | – | – | –
CCOC(=O)c1cccc(NC(=O)CC[C@@H](C)[C@H]2CC[C@H]3[C@@H]4[C@H](O)C[C@@H]5C[C@H](O)CC[C@]5(C)[C@H]4C[C@H](O)[C@]23C)c1 | 109 | – | – | –
Cc1ccc(F)cc1NC(=O)CC[C@@H](C)[C@H]1CC[C@H]2[C@@H]3[C@H](O)C[C@@H]4C[C@H](O)CC[C@]4(C)[C@H]3C[C@H](O)[C@]12C | 9 | 14 | – | –
COc1ccccc1NC(=O)CC[C@@H](C)[C@H]1CC[C@H]2[C@@H]3[C@H](O)C[C@@H]4C[C@H](O)CC[C@]4(C)[C@H]3C[C@H](O)[C@]12C | 8 | 9.8 | – | –
CC(C)CNC(=O)CC[C@@H](C)[C@H]1CC[C@H]2[C@@H]3[C@H](O)C[C@@H]4C[C@H](O)CC[C@]4(C)[C@H]3C[C@H](O)[C@]12C | 62 | 154 | – | –
CCOC(=O)c1ccc(NC(=O)CC[C@@H](C)[C@H]2CC[C@H]3[C@@H]4[C@H](O)C[C@@H]5C[C@H](O)CC[C@]5(C)[C@H]4C[C@H](O)[C@]23C)cc1 | 105 | – | – | –
C[C@H](CCC(=O)NCc1ccccc1[N+](=O)[O-])[C@H]1CC[C@H]2[C@@H]3[C@H](O)C[C@@H]4C[C@H](O)CC[C@]4(C)[C@H]3C[C@H](O)[C@]12C | 113 | 225 | – | –
COc1ccc(NC(=O)CC[C@@H](C)[C@H]2CC[C@H]3[C@@H]4[C@H](O)C[C@@H]5C[C@H](O)CC[C@]5(C)[C@H]4C[C@H](O)[C@]23C)cc1 | 79 | – | – | –
C[C@H](CCC(=O)NCc1ccc(Cl)c(Cl)c1)[C@H]1CC[C@H]2[C@@H]3[C@H](O)C[C@@H]4C[C@H](O)CC[C@]4(C)[C@H]3C[C@H](O)[C@]12C | 111 | – | – | –
C[C@H](CCC(=O)NCc1ccccn1)[C@H]1CC[C@H]2[C@@H]3[C@H](O)C[C@@H]4C[C@H](O)CC[C@]4(C)[C@H]3C[C@H](O)[C@]12C | 93 | – | – | –
